From ChEMBL document CHEMBL1134337, “Behavioral approach to nondyskinetic dopamine antagonists: identification of seroquel” (J Med Chem, 2001)

Key:
[1] = molecular target: D(2) dopamine receptor (Rattus norvegicus) (UniProt P61169); test: Binding affinity at dopamine receptor D2 from rat by spiropiperidone displacement.
Summary of the method: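 D2 receptor binding was read as % displacement of spiropiperidone, with test compound at 1000 nM unless stated otherwise. IC50 values used at least five concentrations per compound in triplicate. Each value is the mean of two replicate experiments differing by 5% or less.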

[2] = tested on: Mus musculus; test: Antagonism of apomorphine induced climbing was determined in female swiss -Webster mice after (po) administration of 20 mg/kg; assay type: functional
Summary of the method: (§1)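 Female Swiss-Webster mice (about 20 g) were fasted about 24 h, then given test compound or vehicle ip or po (N = 20 per group). Vehicle was 0.5% w/w hydroxypropylmethylcellulose with 0.1% w/w Tween 80 in water. After 30 min, mice received apomorphine HCl 1.25 mg/kg sc. At 13 min, each mouse was watched for 1 min; score was mean of highest and lowest rung of 27. Groups were compared with vehicle by Student's t-test.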

[3] = tested on: Mus musculus; test: Antagonism of apomorphine induced climbing was determined in female swiss -Webster mice after (po) administration of 5 mg/kg; assay type: functional; summary of the method: as §1
[4] = tested on: Mus musculus; test: Antagonism of apomorphine induced climbing was determined in female swiss -Webster mice after (p.o.) +SKF525A administration of 10 mg/kg; assay type: functional; conditions: route oral; summary of the method: as §1
[5] = tested on: Mus musculus; test: Antagonism of apomorphine induced climbing was determined in female swiss -Webster mice after (p.o.) +SKF525A administration of 20 mg/kg; assay type: functional; conditions: route oral; summary of the method: as §1
[6] = tested on: Mus musculus; test: Antagonism of apomorphine induced climbing was determined in female swiss -Webster mice after (ip) administration of 10 mg/kg; assay type: functional; summary of the method: as §1
[7] = tested on: Mus musculus; test: Antagonism of apomorphine induced climbing was determined in female swiss -Webster mice after (ip) administration of 2.5 mg/kg; assay type: functional; summary of the method: as §1
[8] = tested on: Mus musculus; test: Antagonism of apomorphine induced climbing was determined in female swiss -Webster mice after (ip) administration of 20 mg/kg; assay type: functional; summary of the method: as §1
[9] = tested on: Mus musculus; test: Antagonism of apomorphine induced climbing was determined in female swiss -Webster mice after (ip) administration of 5 mg/kg; assay type: functional; summary of the method: as §1
[10] = tested on: Mus musculus; test: Antagonism of apomorphine induced climbing was determined in female swiss -Webster mice after (i.p.) +SKF525A administration of 10 mg/kg; assay type: functional; conditions: route intraperitoneal; summary of the method: as §1
[11] = tested on: Mus musculus; test: Antagonism of apomorphine induced climbing was determined in female swiss -Webster mice after (i.p.) +SKF525A administration of 2.5 mg/kg; assay type: functional; conditions: route intraperitoneal; summary of the method: as §1
[12] = tested on: Mus musculus; test: Antagonism of apomorphine induced climbing was determined in female swiss -Webster mice after (i.p.) +SKF525A administration of 20 mg/kg; assay type: functional; conditions: route intraperitoneal; summary of the method: as §1
[13] = tested on: Mus musculus; test: Antagonism of apomorphine induced climbing was determined in female swiss -Webster mice after (i.p.) +SKF525A administration of 5 mg/kg; assay type: functional; conditions: route intraperitoneal; summary of the method: as §1
[14] = tested on: Mus musculus; test: Antagonism of apomorphine induced climbing was determined in female swiss -Webster mice after (p.o.) +SKF525A administration of 5 mg/kg; assay type: functional; conditions: route oral; summary of the method: as §1
[15] = tested on: Mus musculus; test: Antagonism of apomorphine induced climbing was determined in female swiss -Webster mice after (po) administration of 10 mg/kg; assay type: functional; summary of the method: as §1

D(2) dopamine receptor (Rattus norvegicus), sequence (P61169 whole entry): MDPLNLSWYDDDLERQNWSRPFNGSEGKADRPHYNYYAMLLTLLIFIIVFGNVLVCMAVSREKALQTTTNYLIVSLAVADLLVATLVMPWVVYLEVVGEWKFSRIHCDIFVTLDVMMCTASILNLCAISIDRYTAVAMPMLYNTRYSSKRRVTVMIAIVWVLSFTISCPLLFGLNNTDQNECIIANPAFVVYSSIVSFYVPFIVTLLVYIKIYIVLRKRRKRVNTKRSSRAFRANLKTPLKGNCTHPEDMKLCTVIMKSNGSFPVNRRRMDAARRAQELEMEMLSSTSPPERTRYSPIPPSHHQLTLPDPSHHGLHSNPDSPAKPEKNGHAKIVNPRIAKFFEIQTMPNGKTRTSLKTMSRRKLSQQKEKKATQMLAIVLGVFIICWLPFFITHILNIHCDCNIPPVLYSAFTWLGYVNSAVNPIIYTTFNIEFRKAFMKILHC

**Q.** Which % displacement of spiropiperidone [1] does the source give for `CN1CCN(C2=Nc3ccccc3Sc3ccccc32)CC1` here?
**A.** 35%

**Q.** And the Activity [2]?
**A.** 0

**Q.** And the Activity [3]?
**A.** 21

**Q.** What about the Activity [4] of the same compound?
**A.** 18

**Q.** And the Activity [5]?
**A.** 9

**Q.** What about the Activity [6] of the same compound?
**A.** 3

**Q.** What about the Activity [7] of the same compound?
**A.** 21

**Q.** What about the Activity [8] of the same compound?
**A.** 0

**Q.** What about the Activity [9] of the same compound?
**A.** 14

**Q.** What about the Activity [10] of the same compound?
**A.** 18

**Q.** What about the Activity [11] of the same compound?
**A.** 23

**Q.** What about the Activity [12] of the same compound?
**A.** 3

**Q.** And the Activity [13]?
**A.** 21

**Q.** And the Activity [14]?
**A.** 23

**Q.** And the Activity [15]?
**A.** 8
